Data reported in ChEMBL document CHEMBL1143280, “Discovery and optimization of imidazo[1,2-a]pyridine inhibitors of insulin-like growth factor-1 receptor (IGF-1R)” (Bioorg Med Chem Lett, 2009).

Legend:
[1] = target: T1, Insulin-like growth factor 1 receptor (Homo sapiens, UniProt P08069); experiment: Inhibition of GST-tagged IGF1R (957-1367) expressed in baculovirus by time-resolved fluorescence assay
[2] = system: Mus musculus; experiment: Dose normalized AUC (0 to 6 hrs) in po dosed mouse; type: ADME, organism-based; design: time < 6 hr, route oral; conditions: in vivo
Outline: (§1)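 Oral dosing in mice; dose-normalized AUC in ng h/mL/(mg/kg) calculated over 0–6 h.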

[3] = target: T1, Insulin-like growth factor 1 receptor; experiment: Inhibition of human IGF1R autophosphorylation in transfected mouse NIH3T3 cells; type: cell-based
[4] = target: Epidermal growth factor receptor (Homo sapiens, UniProt P00533); experiment: Inhibition of EGFR
Chain of Epidermal growth factor receptor (P00533 whole entry): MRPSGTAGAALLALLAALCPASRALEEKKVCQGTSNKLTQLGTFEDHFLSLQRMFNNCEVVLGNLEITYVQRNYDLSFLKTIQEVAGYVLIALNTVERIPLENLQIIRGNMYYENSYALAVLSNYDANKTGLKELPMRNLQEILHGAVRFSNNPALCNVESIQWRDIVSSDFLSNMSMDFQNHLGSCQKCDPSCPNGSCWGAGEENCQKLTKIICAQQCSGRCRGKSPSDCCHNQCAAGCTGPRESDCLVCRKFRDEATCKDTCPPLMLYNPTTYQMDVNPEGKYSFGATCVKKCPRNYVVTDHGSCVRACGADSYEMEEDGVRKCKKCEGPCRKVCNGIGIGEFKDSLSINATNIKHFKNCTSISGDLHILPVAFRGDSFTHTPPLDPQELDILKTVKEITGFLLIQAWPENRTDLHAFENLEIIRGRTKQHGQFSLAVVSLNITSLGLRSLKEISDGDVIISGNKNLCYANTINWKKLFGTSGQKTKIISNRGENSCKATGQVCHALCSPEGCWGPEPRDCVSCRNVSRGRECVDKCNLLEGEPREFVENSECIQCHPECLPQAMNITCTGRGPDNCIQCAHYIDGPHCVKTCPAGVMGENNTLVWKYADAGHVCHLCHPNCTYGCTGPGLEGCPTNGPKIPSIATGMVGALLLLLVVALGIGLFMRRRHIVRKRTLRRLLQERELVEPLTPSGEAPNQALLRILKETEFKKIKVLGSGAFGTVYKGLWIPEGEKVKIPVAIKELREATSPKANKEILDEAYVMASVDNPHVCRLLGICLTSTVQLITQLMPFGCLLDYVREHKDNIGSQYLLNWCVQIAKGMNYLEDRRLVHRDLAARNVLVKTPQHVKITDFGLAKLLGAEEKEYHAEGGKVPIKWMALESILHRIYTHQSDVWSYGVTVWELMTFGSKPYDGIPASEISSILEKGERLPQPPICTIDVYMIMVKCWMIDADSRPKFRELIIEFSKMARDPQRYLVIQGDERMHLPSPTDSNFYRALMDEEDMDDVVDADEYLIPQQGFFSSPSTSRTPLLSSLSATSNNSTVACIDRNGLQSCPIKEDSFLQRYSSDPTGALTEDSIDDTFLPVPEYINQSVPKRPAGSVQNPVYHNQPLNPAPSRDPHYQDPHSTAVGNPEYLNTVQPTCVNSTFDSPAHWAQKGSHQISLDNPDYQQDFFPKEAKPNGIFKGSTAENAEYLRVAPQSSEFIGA

[5] = target: T2, Insulin receptor (Homo sapiens, UniProt P06213); experiment: Binding affinity to insulin receptor by liquid scintillation counting; conditions: read-out: Ki(app)
T2 sequence (P06213 28-758 limits assumed): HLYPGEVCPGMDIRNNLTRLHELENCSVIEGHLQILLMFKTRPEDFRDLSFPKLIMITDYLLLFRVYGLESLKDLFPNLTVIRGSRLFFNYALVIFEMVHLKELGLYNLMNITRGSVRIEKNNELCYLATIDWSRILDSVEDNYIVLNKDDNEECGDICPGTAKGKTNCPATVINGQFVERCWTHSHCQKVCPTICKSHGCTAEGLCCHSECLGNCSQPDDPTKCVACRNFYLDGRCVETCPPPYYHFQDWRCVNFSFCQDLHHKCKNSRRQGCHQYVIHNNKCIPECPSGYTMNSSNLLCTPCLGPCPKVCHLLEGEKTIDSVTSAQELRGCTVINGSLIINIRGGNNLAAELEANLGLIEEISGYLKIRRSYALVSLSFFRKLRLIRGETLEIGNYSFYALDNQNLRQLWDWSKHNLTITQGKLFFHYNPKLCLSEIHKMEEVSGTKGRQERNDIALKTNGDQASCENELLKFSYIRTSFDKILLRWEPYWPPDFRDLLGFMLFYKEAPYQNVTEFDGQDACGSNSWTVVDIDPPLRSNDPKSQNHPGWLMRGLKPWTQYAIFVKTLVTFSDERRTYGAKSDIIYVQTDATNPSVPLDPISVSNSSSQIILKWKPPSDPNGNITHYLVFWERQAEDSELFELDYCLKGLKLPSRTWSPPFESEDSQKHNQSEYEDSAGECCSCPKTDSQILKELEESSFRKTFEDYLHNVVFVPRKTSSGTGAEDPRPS
T2 sequence (P06213 763-1382 limits assumed): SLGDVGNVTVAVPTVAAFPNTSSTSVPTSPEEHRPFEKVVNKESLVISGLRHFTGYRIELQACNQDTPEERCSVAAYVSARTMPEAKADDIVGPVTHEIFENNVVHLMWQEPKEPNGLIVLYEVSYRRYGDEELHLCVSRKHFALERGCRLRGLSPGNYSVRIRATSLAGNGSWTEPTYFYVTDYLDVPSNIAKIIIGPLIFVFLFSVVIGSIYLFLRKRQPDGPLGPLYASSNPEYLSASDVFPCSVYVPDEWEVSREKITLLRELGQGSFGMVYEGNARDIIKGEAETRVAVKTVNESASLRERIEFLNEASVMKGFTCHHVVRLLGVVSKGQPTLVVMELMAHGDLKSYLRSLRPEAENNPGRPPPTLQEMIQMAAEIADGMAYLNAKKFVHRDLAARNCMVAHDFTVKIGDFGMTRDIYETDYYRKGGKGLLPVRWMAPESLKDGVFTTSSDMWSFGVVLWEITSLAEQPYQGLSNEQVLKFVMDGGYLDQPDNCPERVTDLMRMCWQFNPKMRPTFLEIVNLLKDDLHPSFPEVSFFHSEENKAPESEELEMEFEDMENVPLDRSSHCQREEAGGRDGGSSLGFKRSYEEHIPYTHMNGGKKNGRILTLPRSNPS
Outline: (§2)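 Activated IGF-1R or IR kinase domains (pre-activated at 500 nM with 1 mM ATP for 30 min in pH 7.2 Hepes/MgCl2/BSA buffer with phosphatase inhibitors) were used at 0.5 nM final. Enzyme and ATP were pre-incubated with inhibitor for 6 h. […] Product was filter-captured and scintillation-counted. IC50 was converted to apparent Ki by Cheng–Prusoff.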

[6] = target: Tyrosine-protein kinase Lck (Homo sapiens, UniProt P06239); experiment: Inhibition of LCK
Chain of Tyrosine-protein kinase Lck (P06239 whole entry): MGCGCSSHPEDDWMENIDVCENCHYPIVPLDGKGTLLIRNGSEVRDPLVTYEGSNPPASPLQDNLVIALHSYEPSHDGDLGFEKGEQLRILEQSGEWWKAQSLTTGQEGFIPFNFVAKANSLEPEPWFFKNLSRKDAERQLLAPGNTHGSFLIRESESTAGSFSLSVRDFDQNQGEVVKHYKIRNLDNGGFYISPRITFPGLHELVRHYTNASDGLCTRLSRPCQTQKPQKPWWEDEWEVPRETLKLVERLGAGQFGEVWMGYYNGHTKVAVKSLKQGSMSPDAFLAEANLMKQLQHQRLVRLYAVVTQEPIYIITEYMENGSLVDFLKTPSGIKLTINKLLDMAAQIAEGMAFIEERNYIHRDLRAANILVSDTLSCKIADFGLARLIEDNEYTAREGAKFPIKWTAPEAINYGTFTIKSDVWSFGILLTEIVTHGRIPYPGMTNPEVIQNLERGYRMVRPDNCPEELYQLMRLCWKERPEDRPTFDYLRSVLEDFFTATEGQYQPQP

[7] = Clearance in po dosed mouse; type: ADME, organism-based; conditions: in vivo
[8] = target: Receptor tyrosine-protein kinase erbB-2 (Homo sapiens, UniProt P04626); experiment: Inhibition of ErbB2
Chain of Receptor tyrosine-protein kinase erbB-2 (P04626 whole entry): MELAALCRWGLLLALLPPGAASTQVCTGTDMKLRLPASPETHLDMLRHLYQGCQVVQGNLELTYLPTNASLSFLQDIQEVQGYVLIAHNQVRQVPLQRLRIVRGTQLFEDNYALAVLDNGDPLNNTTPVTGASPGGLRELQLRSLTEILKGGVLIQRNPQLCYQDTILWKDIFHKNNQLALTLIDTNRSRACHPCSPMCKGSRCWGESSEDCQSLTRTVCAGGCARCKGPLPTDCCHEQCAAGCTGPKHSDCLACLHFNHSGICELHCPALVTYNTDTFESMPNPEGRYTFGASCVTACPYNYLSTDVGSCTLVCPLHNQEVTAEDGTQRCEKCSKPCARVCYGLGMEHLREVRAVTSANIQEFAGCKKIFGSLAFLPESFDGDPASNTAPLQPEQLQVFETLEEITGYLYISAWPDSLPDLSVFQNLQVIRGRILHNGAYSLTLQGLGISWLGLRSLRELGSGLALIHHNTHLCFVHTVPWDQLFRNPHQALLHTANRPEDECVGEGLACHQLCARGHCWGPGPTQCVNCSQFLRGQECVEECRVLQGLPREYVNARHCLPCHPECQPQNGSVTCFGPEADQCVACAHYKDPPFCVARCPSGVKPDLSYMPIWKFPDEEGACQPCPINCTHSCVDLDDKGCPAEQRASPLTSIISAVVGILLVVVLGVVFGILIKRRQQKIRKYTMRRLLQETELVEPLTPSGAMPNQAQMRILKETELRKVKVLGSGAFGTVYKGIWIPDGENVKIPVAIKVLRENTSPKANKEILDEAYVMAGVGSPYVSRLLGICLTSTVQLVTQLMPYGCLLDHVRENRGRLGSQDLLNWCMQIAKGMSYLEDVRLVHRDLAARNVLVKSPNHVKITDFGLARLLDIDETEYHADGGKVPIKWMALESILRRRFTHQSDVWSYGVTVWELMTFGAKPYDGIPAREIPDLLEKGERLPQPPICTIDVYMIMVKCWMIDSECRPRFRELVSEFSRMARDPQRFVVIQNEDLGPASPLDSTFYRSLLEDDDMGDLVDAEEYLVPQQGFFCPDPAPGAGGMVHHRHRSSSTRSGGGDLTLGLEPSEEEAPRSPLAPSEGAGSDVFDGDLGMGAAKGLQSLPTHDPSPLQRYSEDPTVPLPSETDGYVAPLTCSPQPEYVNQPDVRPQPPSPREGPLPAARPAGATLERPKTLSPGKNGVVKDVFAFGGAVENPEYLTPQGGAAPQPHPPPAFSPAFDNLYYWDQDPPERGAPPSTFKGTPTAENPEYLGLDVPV

[9] = target: Aurora kinase B (Homo sapiens, UniProt Q96GD4); experiment: Inhibition of Aurora B
[10] = target: Serine/threonine-protein kinase B-raf (Homo sapiens, UniProt P15056, V600E); experiment: Inhibition of B-raf V600E mutant
Chain of Serine/threonine-protein kinase B-raf (P15056 2-766 V600E limits assumed): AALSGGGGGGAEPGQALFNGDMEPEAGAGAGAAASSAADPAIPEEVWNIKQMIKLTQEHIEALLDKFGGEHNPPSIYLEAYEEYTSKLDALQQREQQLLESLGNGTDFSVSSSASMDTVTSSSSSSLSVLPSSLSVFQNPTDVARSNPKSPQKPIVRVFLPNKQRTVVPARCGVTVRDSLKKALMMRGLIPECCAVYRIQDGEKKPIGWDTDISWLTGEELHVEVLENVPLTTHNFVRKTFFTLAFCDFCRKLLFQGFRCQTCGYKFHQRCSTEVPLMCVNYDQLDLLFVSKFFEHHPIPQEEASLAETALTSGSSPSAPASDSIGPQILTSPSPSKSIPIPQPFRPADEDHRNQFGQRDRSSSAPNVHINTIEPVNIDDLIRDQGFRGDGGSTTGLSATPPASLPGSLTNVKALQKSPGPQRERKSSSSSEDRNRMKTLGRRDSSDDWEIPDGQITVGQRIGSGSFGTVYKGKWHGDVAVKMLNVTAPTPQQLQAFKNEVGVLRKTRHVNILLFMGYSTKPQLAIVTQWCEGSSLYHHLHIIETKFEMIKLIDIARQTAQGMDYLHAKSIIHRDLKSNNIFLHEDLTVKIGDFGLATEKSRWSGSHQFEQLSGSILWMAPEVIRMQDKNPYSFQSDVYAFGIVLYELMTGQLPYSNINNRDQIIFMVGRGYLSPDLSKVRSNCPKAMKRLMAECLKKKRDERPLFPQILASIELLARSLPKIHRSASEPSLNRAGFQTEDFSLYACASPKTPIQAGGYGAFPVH

[11] = target: T2, Insulin receptor; experiment: Inhibition of GST-tagged insulin receptor expressed in baculovirus by time-resolved fluorescence assay
Outline: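 GST-tagged IR intracellular domain (aa 979–1382), baculovirus-expressed, activated at 2.7 µM with 2 mM ATP in 50 mM Hepes pH 7.5, 10 mM MgCl2, BSA. Phosphopeptide by TRF with streptavidin-allophycocyanin and Eu-anti-phosphotyrosine. n ≥ 2.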

[12] = target: T1, Insulin-like growth factor 1 receptor; experiment: Binding affinity to IGF1R by liquid scintillation counting; conditions: read-out: Ki(app); outline: as §2
[13] = target: Receptor tyrosine-protein kinase erbB-4 (Homo sapiens, UniProt Q15303); experiment: Inhibition of ErbB4
[14] = target: Mitogen-activated protein kinase 14 (Homo sapiens, UniProt Q16539); experiment: Inhibition of p38alpha
[15] = target: T3, Aurora kinase A (Homo sapiens, UniProt O14965); experiment: Inhibition of Aurora A
T3 sequence (O14965 whole entry): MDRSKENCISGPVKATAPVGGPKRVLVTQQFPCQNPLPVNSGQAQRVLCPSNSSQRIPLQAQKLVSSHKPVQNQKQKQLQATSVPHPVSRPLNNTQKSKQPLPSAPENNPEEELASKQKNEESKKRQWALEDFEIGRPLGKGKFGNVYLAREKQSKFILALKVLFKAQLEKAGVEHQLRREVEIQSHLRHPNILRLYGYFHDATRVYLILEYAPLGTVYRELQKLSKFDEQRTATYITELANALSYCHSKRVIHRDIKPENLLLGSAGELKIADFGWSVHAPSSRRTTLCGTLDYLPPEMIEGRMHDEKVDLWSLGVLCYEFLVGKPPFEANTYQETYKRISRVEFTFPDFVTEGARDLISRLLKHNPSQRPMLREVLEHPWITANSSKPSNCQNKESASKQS

[16] = system: Cynomolgus monkey; experiment: Dose normalized AUC in cynomolgus monkey at 2.1 mg/kg, po; type: ADME, organism-based, Macaca fascicularis; design: dose 2.1 mg/kg, route oral; conditions: in vivo
Outline: (§3)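 Compound given as solution in 1.0% DMSO, 20% Captisol in saline (IV) or water (PO); dog PO given as partial suspension. IV doses 0.6–1.3 mg/kg, PO 2.1–7.2 mg/kg by species. Male Sprague–Dawley rats, male beagle dogs, male cynomolgus monkeys. Data over 0–24 h; dose-normalized AUC as ng h/mL/(mg/kg).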

[17] = Clearance in Sprague-Dawley rat at 3 mg/kg, po; type: ADME, organism-based; design: dose 3 mg/kg, route oral; conditions: in vivo; outline: as §3
[18] = system: Canis familiaris; experiment: Volume of distribution at steady state in Beagle dog at 7.2 mg/kg, po; type: ADME, organism-based, Canis lupus familiaris; design: dose 7.2 mg/kg, route oral; conditions: in vivo; outline: as §3
[19] = Antiproliferative activity against human TC71 cells after 72 hrs by Celltiter assay; type: functional, cell-based; conditions: TC-71, 72 h
Outline: (§4)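 Cells seeded in 96-well dishes and incubated overnight at 37 °C, then exposed to a range of inhibitor concentrations for 72 h. Proliferation read by CellTiter-Glo luminescence per manufacturer's protocol. IC50 from 4-parameter curve fit.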

[20] = Oral bioavailability in cynomolgus monkey at 2.1 mg/kg; type: ADME, organism-based, Macaca fascicularis; conditions: in vivo; outline: as §3
[21] = Antiproliferative activity against human SK-ES cells after 72 hrs by Celltiter assay; type: functional, cell-based; outline: as §4
[22] = target: T2, Insulin receptor; experiment: Inhibition of human insulin receptor autophosphorylation in transfected mouse NIH3T3 cells; type: cell-based
Outline: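 NIH-3T3 cells expressing human IR were grown on collagen-coated plates for 24 h, then given inhibitor or DMSO. After 2 h they were stimulated with bovine insulin for 15 min and lysed in RIPA. Lysates were captured overnight at 4 °C on anti-IRβ plates. Phospho-IR was detected by Eu-phosphotyrosine antibody time-resolved fluorescence (340/615 nm), and total IR by anti-IR. IC50 was taken from the phospho/total ratio curves.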

[23] = system: Canis familiaris; experiment: Dose normalized AUC in Beagle dog at 7.2 mg/kg, po; type: ADME, organism-based, Canis lupus familiaris; design: dose 7.2 mg/kg, route oral; conditions: in vivo; outline: as §3
[24] = system: A549; experiment: Antiproliferative activity against human A549 cells after 72 hrs by Celltiter assay; type: functional, cell-based; conditions: A549, 72 h; outline: as §4
[25] = Oral bioavailability in Beagle dog at 7.2 mg/kg; type: ADME, organism-based, Canis lupus familiaris; conditions: in vivo; outline: as §3
[26] = system: HFF; experiment: Antiproliferative activity against HFF cells after 72 hrs by Celltiter assay; type: cell-based; conditions: Homo sapiens; outline: as §4
[27] = system: LP-1; experiment: Antiproliferative activity against human LP-1 cells after 72 hrs by Celltiter assay; type: functional, cell-based; conditions: LP-1, 72 h; outline: as §4
[28] = system: COLO 205; experiment: Antiproliferative activity against human COLO205 cells after 72 hrs by Celltiter assay; type: functional, cell-based; conditions: COLO 205, 72 h; outline: as §4
[29] = system: Rattus norvegicus; experiment: Volume of distribution at steady state in Sprague-Dawley rat at 3 mg/kg, po; type: ADME, organism-based; design: dose 3 mg/kg, route oral; conditions: in vivo; outline: as §3
[30] = Antiproliferative activity against human NCI-H929 cells after 72 hrs by Celltiter assay; type: functional, cell-based; conditions: NCI-H929, 72 h; outline: as §4
[31] = Clearance in Beagle dog at 7.2 mg/kg, po; type: ADME, organism-based, Canis lupus familiaris; design: dose 7.2 mg/kg, route oral; conditions: in vivo; outline: as §3
[32] = Clearance in cynomolgus monkey at 2.1 mg/kg, po; type: ADME, organism-based, Macaca fascicularis; design: dose 2.1 mg/kg, route oral; conditions: in vivo; outline: as §3
[33] = system: Rattus norvegicus; experiment: Dose normalized AUC in Sprague-Dawley rat at 3 mg/kg, po; type: ADME, organism-based; design: dose 3 mg/kg, route oral; conditions: in vivo; outline: as §3
[34] = Oral bioavailability in Sprague-Dawley rat at 3 mg/kg; type: ADME, organism-based; conditions: in vivo; outline: as §3
[35] = system: Cynomolgus monkey; experiment: Volume of distribution at steady state in cynomolgus monkey at 2.1 mg/kg, po; type: ADME, organism-based, Macaca fascicularis; design: dose 2.1 mg/kg, route oral; conditions: in vivo; outline: as §3
[36] = system: Mus musculus; experiment: Dose normalized AUC (0 to 6 hrs) in mouse at 7.3 mg/kg, po; type: ADME, organism-based; design: time < 6 hr, dose 7.3 mg/kg, route oral; conditions: in vivo; outline: as §1

COc1cc(N2CCC(N3CC[C@@H](F)C3)CC2)ccc1Nc1nccc(-c2c(-c3cccc(C(=O)Nc4c(F)cccc4F)c3)nc3ccccn23)n1
IC50 [1]: 2 nM | AUC [2]: 494 ng·h/mL | IC50 [3]: 40 nM

COc1cc(N2CCC(N3CCOCC3)CC2)ccc1Nc1nccc(-c2c(-c3cccc(C(=O)Nc4c(F)cccc4F)c3)nc3ccccn23)n1
IC50 [1]: 2 nM | AUC [2]: 276 ng·h/mL | IC50 [3]: 41 nM

CN(C)CCOc1cccc(Nc2nccc(-c3c(-c4cccc(C(=O)Nc5c(F)cccc5F)c4)nc4ccccn34)n2)c1
IC50 [1]: 1 nM | IC50 [3]: 177 nM

O=C(Nc1c(F)cccc1F)c1cccc(-c2nc3ccccn3c2-c2ccnc(Nc3ccc(N4CCC(N5CCCCC5)CC4)cc3)n2)c1
IC50 [1]: 2 nM | IC50 [3]: 87 nM

COc1cc(N2CCC(N3CCN(S(C)(=O)=O)CC3)CC2)ccc1Nc1nccc(-c2c(-c3cccc(C(=O)Nc4c(F)cccc4F)c3)nc3ccccn23)n1
IC50 [4]: 57 nM | IC50 [1]: 5 nM | Ki [5]: 2.2 nM | AUC [2]: 1060 ng·h/mL | IC50 [6]: 1200 nM | IC50 [3]: 36 nM | CL/F [7]: 13.6 mL/min/kg | IC50 [8]: 72 nM | IC50 [9]: 200 nM | IC50 [10]: 80 nM | IC50 [11]: 5 nM | Ki [12]: 5.2 nM | IC50 [13]: 74 nM | IC50 [14]: 440 nM | IC50 [15]: 1600 nM

CCc1cc(Nc2nccc(-c3c(-c4cccc(C(=O)Nc5c(F)cccc5F)c4)nc4ccccn34)n2)c(OC)cc1N1CCC(N2CCN(S(C)(=O)=O)CC2)CC1
IC50 [4]: 22 nM | IC50 [1]: 7 nM | IC50 [6]: 710 nM | IC50 [8]: 54 nM | IC50 [9]: 1300 nM | IC50 [10]: 320 nM | IC50 [11]: 7 nM | IC50 [13]: 140 nM | IC50 [14]: 1800 nM | IC50 [15]: > 9500 nM

COc1cc(N2CCC(N3C[C@@H](C)O[C@@H](C)C3)CC2)ccc1Nc1nccc(-c2c(-c3cccc(C(=O)Nc4c(F)cccc4F)c3)nc3ccccn23)n1
IC50 [1]: 4 nM | AUC [2]: 549 ng·h/mL | IC50 [3]: 68 nM

CCc1cc(Nc2nccc(-c3c(-c4ccc(OC)c(C(=O)Nc5c(F)cccc5F)c4)nc4ccccn34)n2)c(OC)cc1N1CCC(N2CCN(S(C)(=O)=O)CC2)CC1
IC50 [4]: > 10000 nM | AUC [16]: 1070 ng·h/mL | CL/F [17]: 5.8 mL/min/kg | Vdss [18]: 4.7 L/kg | IC50 [19]: 35 nM | bioavailability [20]: 97% | IC50 [21]: 61 nM | IC50 [1]: 27 nM | Ki [5]: 1.3 nM | IC50 [22]: 19 nM | AUC [23]: 870 ng·h/mL | IC50 [24]: > 20000 nM | bioavailability [25]: 47% | IC50 [6]: > 3000 nM | IC50 [3]: 22 nM | IC50 [26]: > 20000 nM | IC50 [27]: 104 nM | IC50 [28]: 124 nM | IC50 [8]: > 10000 nM | Vdss [29]: 7.5 L/kg | IC50 [30]: 81 nM | IC50 [9]: 4500 nM | IC50 [10]: > 2000 nM | IC50 [11]: 25 nM | CL/F [31]: 8.7 mL/min/kg | Ki [12]: 1.6 nM | CL/F [32]: 13.9 mL/min/kg | IC50 [13]: > 25000 nM | IC50 [14]: 11000 nM | AUC [33]: 1220 ng·h/mL | IC50 [15]: > 1500 nM | bioavailability [34]: 63% | Vdss [35]: 9.8 L/kg

COc1cc(N2CCC(N3CCCC3)CC2)ccc1Nc1nccc(-c2c(-c3cccc(C(=O)Nc4c(F)cccc4F)c3)nc3ccccn23)n1
IC50 [1]: 2 nM | AUC [2]: 121 ng·h/mL | IC50 [3]: 38 nM

COc1cc(N2CCC(N3CCN(C)CC3)CC2)ccc1Nc1nccc(-c2c(-c3cccc(C(=O)Nc4c(F)cccc4F)c3)nc3ccccn23)n1
IC50 [1]: 2 nM | AUC [2]: 203 ng·h/mL | IC50 [3]: 28 nM

COc1cc(N2CCC(N3CCN(C(C)=O)CC3)CC2)ccc1Nc1nccc(-c2c(-c3cccc(C(=O)Nc4c(F)cccc4F)c3)nc3ccccn23)n1
IC50 [1]: 3 nM | AUC [2]: 216 ng·h/mL | IC50 [3]: 65 nM

COc1cc(N2CCC(N3CCCCC3)CC2)ccc1Nc1nccc(-c2c(-c3cccc(C(=O)Nc4c(F)cccc4F)c3)nc3ccccn23)n1
AUC [36]: 239 ng·h/mL | IC50 [1]: 2 nM | IC50 [3]: 38 nM | CL/F [7]: 13.4 mL/min/kg
